Results as given in article PMC11238050 (Research and Practice in Thrombosis and Haemostasis, 2024).
Read-outs that look alike come from different tables or passages of the source.

Legend:
[1] = target: T1, thrombin (Homo sapiens, UniProt P00734); test: Intrinsic fluorescence spectrophotometry binding, thrombin; conditions: after 24 hours at room temperature
[2] = system: human blood clot; test: Whole blood clot formation assay; conditions: 0.3 mM SAB
Outline: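 Blood was diluted 3-fold and treated with test compound (0.3 mM final, in PBS) or blank PBS. It was recalcified with 1 mM CaCl2 plus 2 U/mL thrombin and incubated 90 min at 37 °C. Clots were removed from the serum, and dry weight was measured after 24 h at room temperature (20 °C).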

[3] = system: lysozyme; test: Intrinsic fluorescence spectrophotometry binding, lysozyme control; conditions: SAB titrated with lysozyme 0 to 95.6 μM, 20 °C
Outline: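 Intrinsic fluorescence of test compound (27.2 ± 0.4 μM) in PBS, 20 °C, titrated with lysozyme 0–95.6 μM; blank PBS titrated separately. Excitation 382 nm, emission peak ~498 nm, with inner-filter correction. Integrated emission was averaged, normalised and plotted against protein concentration, then fitted to a binding model for apparent Kd. Four trials.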

[4] = target: T1, thrombin; test: Isothermal titration calorimetry, thrombin; format: binding; conditions: ITC, 20 °C, PBS pH 7.4
[5] = system: Human gel-filtered platelet; test: Thrombin-induced platelet aggregation assay; format: cell-based; conditions: […] SAB, 0.02 U/mL thrombin
Outline: (§1)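 Human platelets in PRP or PIPES buffer, adjusted to 3.0 × 10^8/mL and preincubated 10 min at 37 °C with test compound in PBS (pH 7.4; 0.1–0.3 mM) or PBS alone. Agonists were bovine thrombin 0.02 U/mL, collagen 5 μg/mL or ADP 20 μM. Light-transmission aggregometry was run at 37 °C with stirring at 1000 rpm and recorded for at least 8 min.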

[6] = system: human platelet thrombus formation; test: Collagen-coated perfusion chamber analysis; format: cell-based; conditions: 0.32 mM SAB
Outline: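 Heparinised (5 U/mL) human whole blood was labelled with 1 μM DiOC6 for 20 min at 37 °C, then incubated with test compound or PBS for 10 min. It was perfused over a collagen-coated glass chamber for 3 min at 1800 or 300 s^−1. Platelet adhesion was recorded by fluorescence microscopy during perfusion, and thrombus mean fluorescence intensity was quantified.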

[7] = system: carotid artery thrombosis; test: Ferric chloride carotid artery thrombosis model; format: in vivo, C57BL/6J mice; conditions: 15 mpk SAB via tail vein at 50% flow reduction, 10% ferric chloride
Outline: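 Isoflurane-anaesthetised C57BL/6J mice (>8 weeks, 20–35 g) had filter paper soaked in 10% FeCl3 applied to the carotid adventitia for 180 s. The vessel was rinsed with warm saline. Doppler flow probe recorded flow for 30 min. At 50% flow reduction, test compound (15 mpk, ~0.3 mM blood level) or saline was given via the tail vein. Flow recovery and occlusion time were recorded.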

[8] = system: human platelet; format: cell-based
[9] = system: human platelet-poor plasma coagulation; test: Prothrombin time and activated partial thromboplastin time measurement; conditions: 0.6 mM SAB, human cell-free plasma
Outline: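 Human platelet-poor plasma was tested in a steel-ball coagulometer. For PT, RecombiPlasTin 2G and its diluent stood 20 min at room temperature, were mixed 1:1 and warmed 5 min at 37 °C, then added to plasma (2:1 v/v). For aPTT, SynthASil was incubated 2 min at 37 °C, then 20 mM CaCl2 was added. Both end-points were time to solid gel.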

[10] = system: thrombus formation in mouse cremaster arterioles; test: Laser-injury intravital microscopy thrombosis model; conditions: 0.010 mM final in vivo SAB concentration, jugular vein injection
Outline: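 Mice received fluorescently labelled anti-GPIb antibody (1 µg/g) through a jugular vein cannula before injury. Test compound was injected via the jugular cannula to a 0.010 mM final in vivo level, calculated from body weight (80 µL/g blood volume). Multiple cremaster arteriole injuries were made with a pulsed nitrogen dye laser. Thrombus formation was imaged by intravital microscopy and quantified as platelet MFI.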

[11] = system: platelets (gel-filtered / PRP); test: Collagen- and ADP-induced platelet aggregation; format: cell-based, human
Outline: as §1

[12] = system: lysozyme; test: Isothermal titration calorimetry, lysozyme control; format: binding; conditions: 20 μM lysozyme, 0.312 mM SAB titrant, 20 °C, PBS pH 7.4
Outline: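 ITC at 20 °C in PBS pH 7.4 was run with 20 μM lysozyme in the cell and test compound (0.312 mM) as titrant. Protocol: 60 s initial delay, 2 µL purge injection, then 34 injections of 8 µL every 300 s. The first point was discarded, and data were corrected for heat of dilution from titrant-into-buffer runs.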

[13] = system: human blood coagulation; test: Thromboelastography; conditions: 0.3 mM SAB
Outline: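 Thromboelastography used citrated (3.2%) whole blood from healthy human donors, treated with test compound (0.3 mM) or an equal volume of PBS. Samples were recalcified with 0.2 M CaCl2 stock and analysed on a TEG analyser.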

[14] = Stability of SAB in solution on storage and freeze-thaw; format: physicochemical; conditions: inhibitory function for platelet aggregation
[15] = system: cell-free human blood plasma coagulation; test: Clot turbidity assay; conditions: read-out: EC50, delay of cell-free human blood plasma coagulation; clot turbidity at 405 nm, 37 °C, 0.1 U/mL thrombin
[16] = flow cytometry, human platelets
[17] = flow cytometry, thrombin-stimulated human platelets

Salvianolic acid B [SAB]
decrease in the SAB-thrombin complex signal [1]: less than 3% | dry weight of the human blood clot [2]: significantly reduced | binding to lysozyme (fluorescence) [3]: no direct interactions | Hill coefficient nH [4]: 1.1 | ΔH1 [4]: 18 ± 1 kcal/mol | ΔH2 [4]: 180 ± 6 kcal/mol | −TΔS1 [4]: -27 ± 1 kcal/mol | −TΔS2 [4]: -185 ± 12 kcal/mol | Kd ([4]; read-out: Kd1): 0.62 ± 0.08 µM | Kd ([4]; read-out: dissociation constant Kd2 (weak binding site)): 37 ± 4 µM | platelet aggregation [5]: completely abolished | human platelet thrombus formation, venous shear rate ([6]; 300 s^−1, collagen-coated chamber): significantly inhibited | human platelet thrombus formation, arterial shear rate ([6]; 1800 s^−1, collagen-coated chamber): significantly inhibited | carotid blood flow [7]: rescued | vessel occlusion (time) [7]: prolonged | thrombin-induced platelet surface expression of Ricinus communis agglutinin-1 (RCA-1) [8]: significantly reduced | thrombin-induced platelet surface expression of P-selectin [8, 16]: significantly reduced | thrombin-induced platelet surface expression of annexin-V [8, 16]: significantly reduced | binding of PAC-1 monoclonal antibody (αIIbβ3 integrin activation) [8, 17]: significantly decreased | binding of fibrinogen (αIIbβ3 integrin activation) [8, 17]: significantly decreased | activated partial thromboplastin time (aPTT) [9]: prolonged | prothrombin time (PT) [9]: prolonged | reduction of thrombus formation in mouse cremaster vessels (platelet MFI) [10]: approximately 65% ± 5% | ADP-induced platelet aggregation ([11]; PRP, 20 μM ADP): attenuated | collagen-induced platelet aggregation ([11]; gel-filtered platelets, 5 μg/mL collagen): attenuated | binding to lysozyme (ITC) [12]: no interaction | initiation of human blood coagulation (R-time) in TEG [13]: significantly prolonged | effect of prolonged storage in solution and repeated freeze-thaw cycles on SAB [14]: decreased SAB inhibitory function | EC50 [15]: 62 ± 70 µM
